# Shown are actives, neighbours in structure and some others; about 2.9% of the full set was active somewhere.
# Runt-CBFb FRET: inhibitors of human RUNX1 Runt domain binding to CBFb. Q01196+Q13951. Cerulean-Runt/Venus-CBFb FRET ratio 530/480, 1 h. inhibition, % at 20 µM. 220,000 tested, 0.46% active. AID 1496;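 active = inhibition over about 50% at 20 µM in the single-dose screen, limit read from the data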;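 note: 0% = DMSO wells and 100% = excess unlabeled CBFb competitor control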
#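 Assay system: Cerulean-tagged RUNX1 Runt domain (FRET donor) fusion protein / Amount: 100 nM each of Venus-CBFb and Cerulean-Runt domain / Medium: Tris buffer pH 7.5 with salts and BSA / Also added: Venus-CBFb 100 nM / Schedule: 1 h complex formation plus 1 h compound treatment, room temperature / Signal: FRET fluorescence / Read-out: loss of energy transfer signal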
# RBBP9 inh: blocks human serine hydrolase RBBP9. inhibition, % at 7.94 µM. 220,000 tested, 0.2% active. AID 1515. recombinant RBBP9, FP-Rh probe fluorescence polarization;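 active = inhibition above the campaign mean of all tested compounds plus 3 SD, cut at about 14% in these data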;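 note: plate controls were DMSO wells with RBBP9 for no effect and wells lacking RBBP9 protein for full effect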
# Target sequence (O75884 whole entry, looked up): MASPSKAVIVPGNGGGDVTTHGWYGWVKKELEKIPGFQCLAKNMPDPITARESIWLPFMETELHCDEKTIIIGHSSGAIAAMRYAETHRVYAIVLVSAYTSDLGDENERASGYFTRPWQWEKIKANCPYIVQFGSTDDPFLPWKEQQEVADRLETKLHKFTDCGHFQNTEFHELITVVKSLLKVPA
#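 Measured by – fluorescence polarization · Test system – RBBP9 protein · Input – 2.5 µM RBBP9 dispensing solution, before mixing · Measure – percent inhibition from mP, scaled between DMSO and no-protein wells · Benchmarks – DMSO-treated enzyme wells and wells lacking RBBP9 · Times – preincubation 30 min plus labeling 45 min at 25 °C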
# PfM18AAP inh: blocks P. falciparum M18 aspartyl aminopeptidase | recombinant PfM18AAP, H-Glu-NHMec fluorogenic cleavage | inhibition, % at 7.35 µM | 290,000 tested, 1.2% active;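 active = inhibition above the campaign mean inhibition over all tested compounds plus 3 SD, cut at about 28% in these data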;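 note: 0% = plate median of test compound wells and 100% = 2 mM ZnCl2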
# Runt-SMMHC FRET: Runt domain-CBFb-SMMHC interaction inhibition; Cerulean-Runt/Venus-CBFb-SMMHC FRET ratio 530/480, 1 h; Q01196+Q13951; 220,000 tested, 0.74% active; inhibition, % at 20 µM;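 active = mean inhibition across duplicate retests at 20 µM reaching about 50%, limit read from the data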;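 note: 0% = DMSO wells and 100% = wells with excess untagged CBFb-SMMHC; inhibitors lower the FRET ratio by blocking Runt binding to CBFb-SMMHC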
# Hck Nef HTS: blocks Nef-activated human Hck kinase. P08631. Recombinant Hck-YEEI plus Nef, Z-Lyte FRET kinase assay. inhibition, % at 20 µM. 220,000 tested, 0.68% active. AID 463187;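 active = Hck-Nef kinase inhibition above about 50%, limit read from the data; inactive = inhibition below that limit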;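 note: 0% = DMSO with Hck plus Nef and 100% = Hck alone without Nef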
# RanGTP-Imp inh: inhibitors of RanGTP-importin-beta interaction, primary screen, biochemical, FRET, CFP-Ran, YFP-importin-beta, homogeneous; cell-free CFP-Ran/YFP-importin-beta FRET ratio; inhibition, % (concentration not given with the values); 300,000 tested, 1.1% active; AID 2216;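 active = more than half of the replicate wells show a fall in the fluorescence ratio signal beyond about 16%, limit read from the data, passing the limit was not always enough; inconclusive = exactly half of the replicate wells pass the set limit; inactive = fewer than half of replicates pass the limit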;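 note: 0% = DMSO wells and 100% = Ran loaded with GDP instead of GTP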
# Numbers without * were called inactive; u = inconclusive; x = no result given.
SMILES,Runt-CBFb FRET,RBBP9 inh,PfM18AAP inh,Runt-SMMHC FRET,Hck Nef HTS,RanGTP-Imp inh
Cc1ccccc1-n1c(O)c(/C=C/C=Nc2ccccc2)c(=O)[nH]c1=O,29,-12,3,76*,3,20*
CCOC(=O)C1CCN(c2nc3ccccc3n2CC(=O)c2ccccc2)CC1,2,-1,-1,-1,21,21*
C[n+]1cccc2ccc3c(c21)OC(N)=C(C#N)C3c1ccccc1 (stereo unspecified),-19,3,10,0,1,2
CCCN(CCC)c1nc2ccccc2nc1C(C#N)C(=O)OC(C)COC (stereo unspecified),x,4,15,x,-1,23*
COC(=O)C1CSC2c3ccccc3C(=O)N12 (stereo unspecified),x,x,x,x,x,-1
CC(C)Oc1ccc(Cc2cnc(=S)[nH]c2N)cc1,19,-10,31*,6,14,0
Cc1csc(N/N=C/c2ccccc2F)n1,x,x,0,x,x,u
CCN(CC)c1nc2ccccc2nc1C(C#N)C(=O)NCCc1ccccc1 (stereo unspecified),34,4,3,59*,2,52*
COc1cccc2c(=O)c3c(cnn3C)n(C)c12,17,-2,11,62*,88*,126*
O=C(OCCCOC(=O)c1ccc(Br)o1)c1ccc(Br)o1,x,x,x,x,x,0
CCOC(=O)COc1ccc2c(C#N)c3ccccn3c2c1,20,-4,-2,92*,-10,5
CCOc1ccc(NC(=O)N2CCC(C(N)=O)(N3CCCCC3)CC2)cc1,0,-6,28*,2,1,0
O=C(Nc1ccc2nc(-c3cccs3)c(-c3cccs3)nc2c1)NC1CC1,-13,2,5,-73,7,121*
Cc1ccc(C(c2sc3ncnn3c2O)N2CC(C)CC(C)C2)cc1 (stereo unspecified),-1,-3,30*,-2,20,-3
O=C(O)c1ccc(NC(=S)NC(=O)c2cncc(Br)c2)cc1,x,x,19,x,x,0
N#Cc1c(NCCO)nc(NCc2ccccc2)c2c1CCN(Cc1ccccc1)C2,32,-1,7,79*,16,137*
COc1ccc(-n2c(=O)c3ccccc3c3ccccc3c2=O)cc1,-2,3,-12,3,1,-3
CCOCCCn1c(SCC(=O)Nc2ccc(NC(C)=O)cc2)nc2ccccc2c1=O,x,x,-3,x,x,2
OCC1(Cc2ccccc2)CCN(Cc2cnc(-c3ccc(Cl)cc3)nc2)CC1,-1,-6,4,-1,20,-1
CCC(C)(C)NC(=O)C1CC(=O)N(CCc2ccc(F)cc2)C1 (stereo unspecified),x,x,1,x,x,1
COC(=O)c1ccc([C@H]2CC(=O)O2)cc1,x,x,-5,x,x,1
Cc1cc(C)cc(C(=O)N[C@@H](C)C(=O)N2CCC3(CC2)NCCc2[nH]cnc23)c1,x,x,-6,x,x,3
COc1ccc(-c2ncc(CN3CCC(CO)(Cc4cccc(OC)c4)CC3)cn2)cc1,8,-1,9,26,6,82*
Cn1c(NNC(=O)c2ccccc2F)cc(=O)n(C)c1=O,12,-2,2,6,13,1
CCCNC(=O)c1c(N)n(-c2cc(OC)cc(OC)c2)c2nc3ccccc3nc12,33,-9,2,109*,23,58*
SMILES,Runt-CBFb FRET,RBBP9 inh,PfM18AAP inh,Runt-SMMHC FRET,Hck Nef HTS,RanGTP-Imp inh
O=C(c1ccco1)N1CCN(S(=O)(=O)c2cccc([N+](=O)[O-])c2)CC1,-1,5,-2,1,2,-4
Cc1ccccc1N=Cc1c(O)n(-c2nccs2)c(=O)c2ccccc12,-45,-12,-3,-61,3,u
O=c1c2ccccc2c(C=Nc2ccccc2O)c(O)n1-c1nccs1,-13,-6,17,-18,8,41*
CC1CCc2[nH]c3ccc(C(=O)NCCCOC(C)C)cc3c2C1 (stereo unspecified),0,-5,-6,8,-5,22*
COc1ccc(S(=O)(=O)c2ccc(OC)cc2)cc1,2,-2,2,-2,0,-3
Cc1cccn2c(=O)c3cc(S(=O)(=O)c4ccccc4)c(=N)n(Cc4ccco4)c3nc12,x,-2,-3,x,31,93*
CCCCCOc1ccc(/C=c2\sc3ncnn3c2=O)cc1,0,x,x,-8,x,x
